Peptide text beside a SMILES is read from it. * marks the point of attachment. Hydrocinnamoyl = O=C(CCc1ccccc1)*; Undecanoyl = CCCCCCCCCCC(=O)*; Lauroyl = CCCCCCCCCCCC(=O)*; Nicotinoyl = O=C(c1cccnc1)*; NHPh = c1ccc(N*)cc1; NHOH = ON*

This test is filed under the species Rattus norvegicus. The experiment in a line: Inhibition of rat recombinant Rab geranylgeranyltransferase at 100 uM in presence of canine Rab7 and rat REP1 NBD-FPP based continuous fluorimetric assay. In a few lines:
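Continuous fluorometric assay in 96/384-well format: 3 μM Rab7, 3 μM REP1, 9 μM NBD-FPP and 400 nM RabGGTase, with or without inhibitor. […] IC50 was calculated from three independent measurements.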
What is called inhibition is the relative decrease from the control value, in per cent. For the compound `O=C(CNC(=O)[C@H](Cc1ccccc1)NC(=O)c1coc(-c2ccccc2)n1)N[C@@H](CO)C(=O)O`, the inhibition stood at 106%.

Regarding `CC(C)C[C@H](NC(=O)/C=C/c1ccccc1)C(=O)N[C@@H](Cc1ccccc1)C(=O)N[C@@H](Cc1ccccc1)C(=O)Nc1ccc(F)cc1F`, the inhibition was 93%. In the case of `CC(C)C[C@H](NC(=O)[C@H](CO)NC(=O)[C@H](Cc1ccccc1)NC(=O)CCc1ccccc1)C(N)=O` it was 100%. For `O=C(CNC(=O)[C@H](Cc1ccc(O)cc1)NC(=O)c1ccc(F)cc1)N[C@@H](Cc1ccc(O)cc1)C(=O)Nc1ccc(F)cc1F` the value was 98%; for `Cc1nc(C)c(C(=O)OC[C@H](NC(=O)[C@H](Cc2ccccc2)NC(=O)[C@H](CO)NC(=O)c2coc(-c3ccccc3)n2)C(=O)O)o1`, 84%; for `O=C(CCc1ccccc1)N[C@@H](CO)C(=O)N[C@@H](Cc1ccccc1)C(=O)N[C@@H](CO)C(=O)Nc1ccc(N2CCOCC2)cc1`, 95%. For `CCCCCCCCCCC(=O)NC(Cc1ccc(O)cc1)C(=O)N[C@@H](Cc1c[nH]cn1)C(=O)N[C@@H](Cc1c[nH]cn1)C(=O)NCC(O)CO` (stereo partly specified) the value was 89%. Consider `CCCCCCCCCCC(=O)N[C@@H](Cc1c[nH]cn1)C(=O)N[C@@H](Cc1c[nH]cn1)C(=O)N[C@@H](Cc1ccc(O)cc1)C(=O)Nc1ccccn1`, for which the inhibition was 70%.

`O=C(CCc1ccccc1)N[C@@H](CO)C(=O)N[C@@H](Cc1ccccc1)C(=O)N[C@@H](CO)C(=O)Nc1ccccc1` (Hydrocinnamoyl-Ser-Phe-Ser-NHPh): the inhibition was found to be 89%. In the case of `CCCCCCCCCCC(=O)N[C@@H](Cc1c[nH]cn1)C(=O)N[C@@H](Cc1ccccc1)C(=O)N[C@@H](Cc1ccc(O)cc1)C(=O)OC` (Undecanoyl-His-Phe-Tyr-OMe) it was 68%. In the case of `CCCCCCCCCCC(=O)N[C@@H](Cc1c[nH]cn1)C(=O)N[C@@H](Cc1cnc[nH]1)C(=O)N[C@@H](Cc1ccc(O)cc1)C(=O)NCC(O)CO` (stereo partly specified) it was 65%; in that of `C[C@H](NC(=O)[C@@H](NC(=O)c1ccc(-c2ccccc2)cc1)[C@@H](C)O)C(=O)N[C@@H](CCC(N)=O)C(=O)Nc1ccc(F)c(Cl)c1`, 100%. In the case of `COC(=O)[C@H](Cc1ccc(O)cc1)NC(=O)CCNC(=O)[C@H](Cc1c[nH]cn1)NC(=O)OCc1ccccc1` it was 72%; in that of `CON(C)C(=O)[C@H](CC(C)C)NC(=O)[C@H](COC(C)(C)C)NC(=O)[C@H](Cc1ccccc1)NC(=O)/C=C/c1ccc(F)cc1`, 94%. As to `O=C(N[C@@H](Cc1ccc(O)cc1)C(=O)N[C@@H](Cc1ccc(O)cc1)C(=O)N[C@@H](Cc1ccc(O)cc1)C(=O)O)c1ccc(F)cc1F`, the inhibition was 106%. In the case of `C=CCCCCCCCCCOC(=O)[C@H](CO)NC(=O)CNC(=O)[C@H](Cc1ccccc1)NC(=O)c1coc(-c2ccccc2)n1` it was 5%; in that of `O=C(CNC(=O)[C@@H]1CCCN1C(=O)c1coc(-c2ccccc2)n1)N[C@@H](Cc1ccc(O)cc1)C(=O)Nc1ccc(F)cc1F`, 89%; in that of `CCCCCCCCCCCCCC(=O)OC[C@H](NC(=O)CNC(=O)[C@H](Cc1ccccc1)NC(=O)c1coc(-c2ccccc2)n1)C(=O)O`, 38%. Take `CC[C@H](C)[C@H](NC(=O)c1ccc(-c2ccccc2)cc1)C(=O)N[C@@H](C(=O)N[C@@H](CCC(N)=O)C(=O)Nc1cccc(Br)n1)C(C)C`: the inhibition worked out at 106%. As to `NC(=O)CC[C@H](NC(=O)[C@H](Cc1ccccc1)NC(=O)[C@H](CO)NC(=O)CCc1ccccc1)C(=O)Nc1ccccc1` (Hydrocinnamoyl-Ser-Phe-Gln-NHPh), the inhibition came to 90%.

Turning to `COC(=O)[C@H](Cc1ccccc1)NC(=O)[C@H](CC(C)C)NC(=O)[C@@H]1CCCN1C(=O)/C=C/c1ccccc1`, the inhibition was 79%. In the case of `CCCCCCCCCCCOc1ccc(C(=O)N[C@@H](Cc2c[nH]cn2)C(=O)N[C@@H](Cc2ccc(O)cc2)C(=O)N[C@@H](Cc2ccccc2)C(=O)OCCN)cc1` it was 74%; in that of `CCCCCCCCCCCCCCCC(=O)N[C@@H](Cc1ccc(O)cc1)C(=O)N[C@@H](Cc1ccc(O)cc1)C(=O)N[C@@H](Cc1ccc(O)cc1)C(=O)NCCCn1ccnc1`, 85%. For `CC(=O)Nc1cc(C(=O)N2CCC[C@H]2C(=O)N[C@@H](C(=O)N[C@@H](CCC(=O)O)C(=O)NC2CCCCC2)C(C)C)ccc1[N+](=O)[O-]` the value was 117%; for `O=C(CNC(=O)c1csc(-c2ccc(C(F)(F)F)cc2)n1)N[C@@H](Cc1ccccc1)C(=O)N[C@@H](Cc1c[nH]cn1)C(=O)O`, 137%; for `CCCCCCCCCCCOc1ccc(C(=O)N[C@@H](Cc2ccc(O)cc2)C(=O)N[C@@H](Cc2ccc(O)cc2)C(=O)N[C@@H](Cc2ccc(O)cc2)C(=O)N(C)CCc2ccccn2)cc1`, 86%. For `O=C(CNC(=O)[C@H](Cc1ccc(O)cc1)NC(=O)c1ccc(F)cc1)N[C@@H](Cc1ccc(O)cc1)C(=O)Nc1ccccc1` the value was 97%; for `O=C(CNC(=O)c1coc(-c2ccccc2)n1)N[C@@H](Cc1c[nH]cn1)C(=O)N[C@@H](Cc1ccccc1)C(=O)O`, 84%; for `CC[C@H](C)[C@H](NC(=O)[C@H](Cc1ccccc1)NC(=O)c1cccnc1)C(=O)N[C@@H](CCCNC(=N)N)C(=O)OC` (Nicotinoyl-Phe-Ile-Arg-OMe), 105%. Turning to `COC(=O)[C@H](CO)NC(=O)[C@H](Cc1c[nH]cn1)NC(=O)[C@H](CCCCN)NC(=O)CCc1ccccc1` (Hydrocinnamoyl-Lys-His-Ser-OMe), the inhibition was 86%. On to `C=CCOC(=O)[C@H](CO)NC(=O)CNC(=O)[C@H](Cc1ccccc1)NC(=O)c1coc(-c2ccccc2)n1`, for which the inhibition is 109%. For `O=C(CNC(=O)[C@H](Cc1c[nH]cn1)NC(=O)OCc1ccccc1)N[C@@H](Cc1ccc(O)cc1)C(=O)NCC(O)CO` (stereo partly specified), the inhibition worked out at 74%. In the case of `C=CCCCCCCCCCOC(=O)[C@H](CC(C)C)NC(=O)[C@H](COC(C)(C)C)NC(=O)[C@H](Cc1ccccc1)NC(=O)CCc1ccccc1` it was 108%; in that of `CCCCCc1ccccc1CCC(=O)N[C@H](Cc1cnc[nH]1)C(=O)N[C@@H](Cc1ccc(O)cc1)C(=O)N[C@@H](Cc1ccccc1)C(=O)O`, 37%; in that of `O=C(N[C@@H](Cc1ccc(O)cc1)C(=O)N[C@@H](Cc1ccc(O)cc1)C(=O)N[C@@H](Cc1ccc(O)cc1)C(=O)OCCCl)c1ccc(F)cc1F`, 71%.

For the compound `CCCCCCCCCCC(=O)N[C@@H](Cc1ccc(O)cc1)C(=O)N[C@@H](Cc1c[nH]cn1)C(=O)N[C@@H](Cc1c[nH]cn1)C(=O)NCCCn1ccnc1`, the inhibition is 59%. For `C[C@H](NC(=O)[C@@H](NC(=O)c1ccc(-c2ccccc2)cc1)[C@@H](C)O)C(=O)N[C@@H](CCC(=O)O)C(=O)O` the value was 96%; for `CC[C@H](C)[C@H](NC(=O)CCc1ccc(F)cc1)C(=O)N[C@@H](C)C(=O)N[C@@H](CCC(N)=O)C(=O)Nc1cccc(Br)n1`, 92%; for `O=C(/C=C/c1ccc(F)cc1)N[C@@H](CO)C(=O)N[C@@H](Cc1ccccc1)C(=O)N[C@@H](CO)C(=O)OCCCl`, 84%.

For the compound `NCCCC[C@H](NC(=O)CCc1ccccc1)C(=O)N[C@@H](Cc1c[nH]cn1)C(=O)N[C@@H](CO)C(=O)Nc1ccc(F)cc1F`, the inhibition is 96%. In the case of `NC(=O)CC[C@H](NC(=O)[C@H](Cc1ccccc1)NC(=O)[C@H](CO)NC(=O)CCc1ccccc1)C(=O)Nc1ccc(F)cc1` it was 88%; in that of `COC(=O)[C@H](CCC(=O)O)NC(=O)[C@H](C)NC(=O)[C@@H](NC(=O)c1ccc(-c2ccccc2)cc1)[C@@H](C)O`, 101%; in that of `CC(C)(C)Oc1ccc(C[C@H](NC(=O)c2coc(-c3ccccc3)n2)C(=O)NCC(=O)N[C@@H](Cc2ccccc2)C(=O)O)cc1`, 82%. For `COC(=O)[C@H](CCC(N)=O)NC(=O)[C@H](Cc1ccccc1)NC(=O)CNC(=O)CCc1ccccc1` (Hydrocinnamoyl-Gly-Phe-Gln-OMe) the value was 92%; for `CCCCCCCCCCCC(=O)N[C@@H](Cc1c[nH]cn1)C(=O)N[C@@H](Cc1ccccc1)C(=O)N[C@@H](Cc1ccc(O)cc1)C(=O)NO` (Lauroyl-His-Phe-Tyr-{NHOH}), 89%; for `C[C@H](NC(=O)C(Br)C(Br)c1ccc(F)cc1)C(=O)NCC(=O)N[C@@H](Cc1ccc(O)cc1)C(=O)Nc1ccc(F)cc1F` (stereo partly specified), 69%. For `NC(=O)CC[C@H](NC(=O)[C@H](Cc1ccccc1)NC(=O)[C@H](CO)NC(=O)CCc1ccccc1)C(=O)O` (Hydrocinnamoyl-Ser-Phe-Gln-OH) the value was 102%; for `CC(C)C[C@H](NC(=O)c1coc(-c2ccccc2)n1)C(=O)NCC(=O)N[C@@H](Cc1c[nH]cn1)C(=O)Nc1ccc(F)cc1F`, 88%. With `C[C@H](NC(=O)/C=C/c1ccc(F)cc1)C(=O)NCC(=O)N[C@@H](Cc1ccc(O)cc1)C(=O)O`, the inhibition turned out to be 76%. In the case of `O=C(CNC(=O)c1coc(-c2ccccc2)n1)N[C@@H](Cc1c[nH]cn1)C(=O)N[C@@H](Cc1c[nH]cn1)C(=O)O` it was 96%; in that of `O=C(CNC(=O)[C@H](Cc1ccccc1)NC(=O)c1csc(-c2cccs2)n1)N[C@@H](CO)C(=O)Nc1nccs1`, 124%; in that of `CCOC(=O)[C@H](CCC(N)=O)NC(=O)[C@H](Cc1ccccc1)NC(=O)[C@H](C)NC(=O)CCc1ccccc1` (Hydrocinnamoyl-Ala-Phe-Gln-OEt), 107%. In the case of `O=C(/C=C/c1ccc(F)cc1)N[C@@H](CO)C(=O)NCC(=O)N[C@@H](CO)C(=O)NC1CCCCC1` it was 81%; in that of `O=C(CNC(=O)[C@H](Cc1ccc(O)cc1)NC(=O)c1ccc(F)cc1)N[C@@H](Cc1ccc(O)cc1)C(=O)OCCCl`, 55%. For `NC(=O)CC[C@H](NC(=O)[C@H](Cc1ccccc1)NC(=O)CNC(=O)CCc1ccccc1)C(=O)NC1CCCCC1` the value was 50%; for `CCCCCCCCCCCCCC(=O)N[C@@H](Cc1ccc(O)cc1)C(=O)N[C@@H](Cc1ccc(O)cc1)C(=O)N[C@@H](Cc1ccc(O)cc1)C(=O)N(C)OC`, 89%.

The values are drawn from ChEMBL document CHEMBL1153722, “Design, synthesis, and characterization of peptide-based rab geranylgeranyl transferase inhibitors” (J Med Chem, 2009).
